Data as given in ChEMBL document CHEMBL3046908, “Nematicidal activity of (E,E)-2,4-decadienal and (E)-2-decenal from Ailanthus altissima against Meloidogyne javanica” (J Agric Food Chem, 2012).
In brackets after ≈: the same amount, converted by molar mass. Activity calls are given as the source filed them. No cut-off for these calls is given here.

Assays:
Type in all cases: functional, organism-based
Meloidogyne javanica [1] = test: Nematicidal Activity against Meloidogyne javanica (root-knot nematode) assessed as death/paralysis of nematodes at 1 day after immersion in test solution; conditions: 24 h
Procedure, shortened: (§1)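 J2 of an Italian M. javanica population reared two months on tomato in a glasshouse at 25+2 °C. Pure compounds were made up as double-strength solutions (methanol ≤1% v/v final, tween in water) and mixed 1:1 with 15 J2 per well, covered, dark, 28 °C. Paralysis was scored by microscope, 5 replicates, run twice, Schneider-Orelli corrected, EC50 by regression.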

Meloidogyne javanica [2] = test: Nematicidal Activity against Meloidogyne javanica (root-knot nematode) assessed as death/paralysis of nematodes at 1 hr after immersion in test solution; procedure, shortened: as §1
Meloidogyne javanica [3] = test: Nematicidal Activity against Meloidogyne javanica (root-knot nematode) assessed as death/paralysis of nematodes at 25 to 1000 mg/l at 1 hr after immersion in test solution
Procedure, shortened: (§2)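 Second-stage juveniles (J2) came from an Italian M. javanica population reared two months on tomato in a glasshouse at 25±2 °C. Solutions at double strength were mixed 1:1 with 15 J2 per well, covered, in the dark at 28 °C. Methanol was ≤1% v/v final, and water and 0.3% tween controls were run. Paralysis was scored at 10×. Five replicates per treatment, experiment done twice. Control-corrected (Schneider-Orelli) EC50 was obtained by regression.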

Meloidogyne javanica [4] = test: Nematicidal Activity against Meloidogyne javanica (root-knot nematode) assessed as death/paralysis of nematodes at 25 to 1000 mg/l at 1 day after immersion in test solution; procedure, shortened: as §2

| SMILES | EC50 (Meloidogyne javanica [1]) | EC50 (Meloidogyne javanica [2]) | Activity (Meloidogyne javanica [3]) | Activity (Meloidogyne javanica [4]) |
| --- | --- | --- | --- | --- |
| CCCCC/C=C/C=C/C=O | 11.7 µg/mL (≈ 76.9 µM) | 7.53 µg/mL (≈ 49.5 µM) | – | – |
| CCCCC/C=C/C=O | > 25 µg/mL | – | inactive | – |
| CCCCCCCC/C=C/C=O | > 25 µg/mL | > 25 µg/mL | – | – |
| CCCCCC=O | – | – | inactive | inactive |
| CCCCCCC=O | – | – | inactive | inactive |
| O=Cc1ccc(CO)o1 [AES-103] | > 25 µg/mL | > 25 µg/mL | – | – |
| CCOP(=O)(SC(C)CC)N1CCSC1=O (stereo not given) [FOSTHIAZATE] | 15.9 µg/mL (≈ 56.1 µM) | > 25 µg/mL | – | – |
| O=Cc1ccco1 [FURFURAL] | 21.8 µg/mL (≈ 227 µM) | > 25 µg/mL | – | – |
| CCCCCCCCC=O [NONANAL] | – | > 50 µg/mL | – | inactive |
| CCCCCCC/C=C/C=O [TRANS-2-DECENAL] | 20.4 µg/mL (≈ 132 µM) | 11.8 µg/mL (≈ 76.2 µM) | – | – |
